hERG rescue – compounds protecting human hERG from proarrhythmic drug block | activation (rescue from dofetilide block), less the hit threshold, % at 10 µM | 310,000 compounds, 0.51% hits | CHO-hERG, FluxOR thallium flux, dofetilide IC70 present;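 active = activation above the mean of controls blocked by dofetilide plus 5 SD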;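 note: thallium influx through hERG after potassium depolarization seen as dye fluorescence rise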
KCNQ1 act – human KCNQ1 channel potentiation or activation; B-score at 10 µM; AID 2648; CHO-K1 KCNQ1, thallium flux FluxOR fluorescence; stronger effect = higher value; P51787; 310,000 compounds, 0.35% hits;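 active = fluorescence ratio B-score, a plate-corrected score, at least three library SD, with initial intensity B-score within 5 SD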
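Assay system: stable KCNQ1 CHO-K1 line; medium: assay buffer, equal DMSO in all wells; timing: 90 min dye loading and 20 min compound exposure, both at room temperature; technique: kinetic FluxOR thallium fluorescence, 10-s 1-Hz baseline, 110-s post-stimulus read; read-out basis: B score of baseline-normalized fluorescence ratio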
KCNK3 inh – human KCNK3 channel inhibition, primary screen; O14649; CHO-KCNK3 thallium flux, FluxOR fluorescence; stronger effect = lower value; B-score at 10 µM; 340,000 compounds, 0.84% hits; AID 602410;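 active = B-score under library mean minus 4 SD, starting fluorescence ratio at most library mean plus 5 SD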;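 note: more negative B-score means stronger inhibition of thallium flux through KCNK3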
KCNK9 block – blocks the human KCNK9 two-pore domain potassium channel; Q9NPC2; HEK293 KCNK9, FluxOR thallium flux fluorescence; stronger effect = lower value; B-score at 10 µM; 310,000 compounds, 1.2% hits; AID 488922;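 active = ratio B-score over 3 SD below the library mean, with starting fluorescence within 5 SD of its mean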;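 note: negative B-score means less thallium flux so channel inhibition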
KCNQ1 inh – inhibitors of human KCNQ1 potassium channel; B-score at 10 µM; 310,000 compounds, 1.3% hits; CHO-K1 KCNQ1, FluxOR thallium flux fluorescence; stronger effect = higher value; AID 2642;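 active = compounds whose thallium flux B-score, printed positive for inhibition, exceeds three library SD while starting fluorescence stays within three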;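 note: channel opened by potassium depolarization with thallium stimulus after 20 min compound exposure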
KCNK9 inh conf – confirmation of human KCNK9 potassium channel inhibitors. shares compounds with KCNK9 block. HEK293 KCNK9 cells, FluxOR thallium flux fluorescence. 4,900 compounds, 43% hits. inhibition, % at 10 µM;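 active = thallium signal inhibited by more than 5 SD of the compound-free buffer control wells, on both duplicate plates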;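 note: 0% = assay buffer control wells without compound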
Kir2-1 spec – selectivity of KCNK9 modulators against mouse Kir2.1. shares compounds with KCNK9 block. Kir2.1 cells, FluxOR thallium flux fluorescence. inhibition, % at 10 µM. 4,900 compounds, 4% hits. AID 492993;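 active = thallium signal drop more than 5 SD beyond the mean of the no-compound control wells, seen in both duplicate plates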;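 note: signal is fluorescence rise after thallium addition divided by baseline fluorescence; plate controls were assay buffer only for no effect and full block by chlorpromazine control for full effect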
Target sequence (P35561 whole entry, looked up): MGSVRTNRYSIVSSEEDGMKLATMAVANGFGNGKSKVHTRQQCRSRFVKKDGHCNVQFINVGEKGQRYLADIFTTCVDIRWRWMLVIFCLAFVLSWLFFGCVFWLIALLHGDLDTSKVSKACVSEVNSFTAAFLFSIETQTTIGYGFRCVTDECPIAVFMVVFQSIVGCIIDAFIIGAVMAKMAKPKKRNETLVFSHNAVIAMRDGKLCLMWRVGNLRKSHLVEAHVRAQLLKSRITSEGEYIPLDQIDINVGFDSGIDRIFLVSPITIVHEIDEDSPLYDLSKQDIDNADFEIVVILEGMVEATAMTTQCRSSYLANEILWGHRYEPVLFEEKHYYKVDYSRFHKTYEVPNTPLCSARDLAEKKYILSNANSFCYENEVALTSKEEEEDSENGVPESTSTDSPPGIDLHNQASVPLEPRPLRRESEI
KCNK9 uninduced – non-induced cell nonspecific activity of KCNK9 modulators; shares compounds with KCNK9 block; non-induced KCNK9-HEK293, FluxOR thallium flux; inhibition, % at 10 µM; 4,900 compounds, 40% hits; AID 492997;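 active = thallium signal drop beyond 5 SD of the untreated control mean, on both duplicate plates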;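 note: plate controls were buffer only IC0 wells for no effect and SID17386958 at its maximal inhibitory level for full effect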
Starred values were filed as active, the others as inactive; i = inactive; · = no result shown. Only some compounds are listed: those with a hit (about 3.1% of all), similar ones and a draw of the others.

SMILES	hERG rescue	KCNQ1 act	KCNK3 inh	KCNK9 block	KCNQ1 inh	KCNK9 inh conf	Kir2-1 spec	KCNK9 uninduced
O=C(O)c1ccccc1NS(=O)(=O)c1cccc(-n2sc3ccccc3c2=O)c1	-20.6	13*	i	i	i	i	i	i
NC(=O)C(CC(=O)O)NC(=O)[C@@H]1CCCNc2c(I)cc([N+](=O)[O-])cc2C(=O)N[C@@H](CO)C(=O)N[C@@H](Cc2ccc(O)cc2)C(=O)N1 (stereo not given in full)	·	·	i	·	·	·	·	·
Cc1noc(C)c1COc1ccccc1C(=O)NCCc1ccc(F)cc1	·	·	i	·	·	·	·	·
CN(C)S(=O)(=O)c1ccc(N2CCCC2)c(C(=O)NC2CCCCC2)c1	-13.4	i	i	i	i	i	i	i
Cc1cc(C)n(C(=O)c2ccc(Cl)c(F)c2F)n1	-8.2	i	i	i	i	·	·	·
CCOc1cc(/C=N/Nc2nc3ccccc3[nH]2)cc(Br)c1OCC(=O)N(C)C	-2.6	i	i	-11.3*	i	57.5%*	i	i
Cc1cc(C(=O)Cn2nnc(-c3ccc(Cl)cc3)n2)c(C)n1-c1ccccc1	-18.6	i	i	i	i	i	i	i
Cn1nc(-c2ccccc2)c(CN2CCN(c3ncccn3)CC2)c1Cl	-4.5	i	i	i	i	i	i	i
C=CCn1c(C)cc(C(=O)CSc2nnc(-c3cccc(S(=O)(=O)N(CC)CC)c3)o2)c1C	-0.8	i	i	i	i	i	i	i
C=C(C)C1CCC(C)=C1CC(C)(C)/C=N\n1cnnc1 (stereo not given)	-3.7	i	i	i	i	·	·	·
COC(=O)COc1ccc2c(c1)O/C(=C\c1ccco1)C2=O	-6.8	i	i	i	i	·	·	·
CCOC(=O)C1CCN(CCCSc2ccc(C)cc2)CC1	-6.2	i	i	i	i	i	i	i
Cc1ccc(S(=O)(=O)n2nc(OC(=O)c3c(F)cccc3Cl)cc2N)cc1	-2.7	i	i	-19.5*	i	61.0%*	i	36.5%*
COc1ccc(NS(=O)(=O)c2cc(NC(=O)CCSc3ccccc3)ccc2OC)cc1	1.3	i	i	i	i	i	i	i
Cc1ccc(OCc2cc(C(=O)N3CCC(c4ccccc4Cl)C3)no2)cc1C (stereo not given)	-4.9	i	i	i	i	i	i	i
CC1(c2nnc(-c3cccc(Cl)c3)o2)CC(c2c(Cl)cccc2Cl)=NO1 (stereo not given)	-24.0	i	i	-10.4*	i	58.0%*	i	29.0%*
CCC(=O)N1CCN(c2ccccc2NC(=O)COc2ccc(C(C)C)cc2)CC1	-7.0	i	i	i	i	·	·	·
CCN(CC)S(=O)(=O)c1ccc(N2CCOCC2)c(NC(=O)CC23CC4CC(CC(Br)(C4)C2)C3)c1	-1.3	i	i	i	i	i	i	i
Fc1ccc(Cn2c(SCc3ccc(F)c(C(F)(F)F)c3)nnc2C(F)(F)F)cc1	-9.5	i	i	-10.2*	i	41.5%*	i	44.5%*
CC1C(=O)N2CCCc3cc(NC(=O)C(=O)NCCc4ccccc4)cc1c32 (stereo not given)	-9.0	i	i	i	i	·	·	·
CCCNC(=O)OC[C@H]1O[C@H](CCO/N=C/[C@@H](OC)[C@H](C)/C=C/CC(=O)OC)C=C[C@@H]1Oc1ccc(OC)cc1	-3.7	i	·	i	i	i	i	i
O=C(Nc1ccnn1C1CCN(C(=O)c2cc(Cl)ccc2F)CC1)C1CCOC1 (stereo not given)	-6.7	i	i	i	i	·	·	·
COc1ccc(S(=O)(=O)N2CCN(Cc3cccc(Cl)c3)CC2)cc1	-2.2	i	i	i	i	·	·	·
O=C(Nc1ccccc1)Nc1ccc(-n2ccc(C(F)(F)F)n2)cc1	-18.7	i	i	-9.03*	6*	48.0%*	i	i
CN(C)CCCNC(=O)c1ccccn1	-4.5	i	i	i	i	·	·	·
SMILES	hERG rescue	KCNQ1 act	KCNK3 inh	KCNK9 block	KCNQ1 inh	KCNK9 inh conf	Kir2-1 spec	KCNK9 uninduced
O=C(c1ccco1)N(CCC(c1ccccc1)c1ccco1)Cc1ccco1 (stereo not given)	-19.3	i	i	-8.2*	i	40.0%*	i	36.5%*
CC1CCC(C(C)C)C(OC(=O)CSc2nccc(=O)[nH]2)C1 (stereo not given)	-12.2	i	i	i	i	·	·	·
CSc1cccc(NC(=S)N2CCC(c3ccccc3)C2)c1 (stereo not given)	-6.9	i	i	i	i	i	i	i
COc1cc(N2CCCC2)c(OC)cc1/C=C(/C#N)c1cccc(F)c1	-20.4	i	-10.5*	-12.4*	7*	61.0%*	35.0%*	50.0%*
CCN1CCCc2cc(CN(CCN3CCOCC3)C(=S)Nc3ccc(C)cc3)ccc21	-5.8	i	i	i	i	·	·	·
COc1ccc2c(c1)CCc1cn3nc(C)cc3nc1-2	-15.3	i	i	i	i	i	i	i
COc1cc2c(cc1OC)C(C)N(C(=O)c1ccc(Cl)c(S(=O)(=O)N3CCCCC3)c1)CC2 (stereo not given)	-6.9	i	i	-11.2*	i	32.5%*	i	i
COc1ccc(C(=O)N(Cc2nc(-c3ccc(C)cc3)no2)C2CCCCC2)cc1OC	-0.8	i	i	i	i	i	i	i
COc1ccc2nc(SCC(=O)NC3CC3)c(C#N)cc2c1	-8.0	i	i	i	i	·	·	·
CC(=O)c1ccc(S(=O)(=O)N(C)CCCC(=O)N(C)Cc2c(F)cccc2Cl)cc1	-8.1	i	i	i	i	·	·	·
COc1ccccc1CNc1cc(CSc2ccc(Cl)cc2)nc(C)n1	-6.2	i	i	i	i	i	46.0%*	i
Cc1cccc(N2CCN(S(=O)(=O)c3ccc4c(c3)CCCN4C(=O)C3CCC3)CC2)c1C	-9.2	i	i	i	i	i	i	i
Cc1ccc(NC(=O)CN(C)C(=O)CSc2nc3ccccc3c(=O)n2Cc2ccco2)cc1	-9.4	i	i	i	i	·	·	·
COc1ccc(NC(=O)CCSc2ccc(C)cc2)cc1S(=O)(=O)Nc1ccccc1Cl	-5.9	i	i	i	i	i	i	i
O=C(Nc1ccc(NC(=O)c2cccs2)cc1)c1ccc(Br)o1	-5.7	i	i	i	i	·	·	·
CCOc1cc(C2C(C(=O)OC)=C(C)N=C3SC(C)C(=O)N32)ccc1OC(C)=O (stereo not given)	-3.4	i	i	i	i	·	·	·
Clc1nc(CN2CCOCC2)nc2sc3c(c12)CCC3	-8.4	i	i	i	i	·	·	·
N#Cc1c(C(F)(F)F)cc(-c2ccc(Cl)cc2)[nH]c1=O	-3.4	i	i	i	i	·	·	·

Source: PubChem BioAssay
